Data taken from PubChem BioAssay.
Results filed as inconclusive are left out.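 Rule for the calls, unless noted: active = cell viability at or below a set limit in both duplicate runs, the limit being the all-compound median minus 4 SD (cut at about 23% in these data, passing the limit was not always enough); inconclusive = no clear call, values can overlap the other calls; inactive = the rest.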

Legend:
[1] = OD615 S. cerevisiae growth inhibition, permissive medium, pilot counter-assay, permissive growth control for S. cerevisiae lifespan shortening project (AID 705;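 active = growth inhibition above 25% in both replicates, a cutoff set 3 SD above the mean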); details: OD615, 24 h, at 10 µM, hits give high values
How it was run: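 System: Engineered DeaD yeast | Buffer or medium: SC raffinose/galactose permissive medium | Doses: 10 µM single dose, 0.25% DMSO | Times: 24 h exposure, 30 °C | Measured by: OD615 turbidity read | Read-out: Yeast growth inhibition indicated by reduced 24 h OD615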

[2] = Restrictive medium S. cerevisiae growth inhibition, OD615, pilot screen of yeast lifespan reduction project, restrictive growth control (AID 706;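 active = growth inhibition above a set limit, 3 SD over mean compound inhibition, in both replicates, cut at about 43% in these data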;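 note: modified DeaD lifespan yeast strain shifted to restrictive glucose medium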); details: OD615, 48 h, at 10 µM, hits give high values
How it was run: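 Assay system: engineered S. cerevisiae DeaD strain; Buffer or medium: CSMM-D glucose medium; Dosing: 10 µM compound, 0.25% DMSO; Times: cell pre-growth 4 h, compound exposure 48 h, 30 °C; Detection: absorbance (optical density) measured at 615 nm.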

[3] = viability gain of MRP-1-high H69AR cells under doxorubicin, pilot screen, MRP-1 activator project, CellTiter-Glo, duplicate (AID 807;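 active = viability increase at or above a cutoff of the median across tested compounds plus 3 SD, cut at about 8.5% in these data, passing the limit was not always enough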;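 note: compound pretreatment 18-22 h then 72 h combined with doxorubicin; 0% = doxorubicin alone and 100% = vehicle without doxorubicin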); details: H69AR viability with doxorubicin, CellTiter-Glo luminescence; at 10 µM; hits give high values
[4] = growth suppression of beta-catenin knockout HCT116, pilot screen, human colon tumor cells (AID 823); details: CellTiter-Glo, 60 h, at 10 µM, hits give low values;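 note: 0% = wells killed by 20 µM Hyamine and 100% = untreated DMSO cell wells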
[5] = growth suppression of PTEN-deleted HCT116, pilot screen, cell-based, HCT116 clonal line, CellTiter-Glo (AID 824;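 active = viability at or below 27.92% in each of two runs, the all-compound median minus 4 SD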;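 note: 0% = 20 µM Hyamine control and 100% = vehicle cell control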); details: 60 h, at 10 µM, hits give low values
[6] = inhibitors of the yeast RAM network, pilot screen, dse1pr::URA3 reporter, 5-FOA selection (AID 869;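 active = inhibition over a set limit, the all-compound mean plus 3 SD, in both replicate runs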;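 note: 0% = DMSO wells with no growth and 100% = 10 µM 1-NA-PP1 with full growth; RAM network block rescues cells from 5-FOA so hits raise OD615 growth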); details: S. cerevisiae dse1pr::URA3 5-FOA growth, OD615, 2 d; at 10 µM; hits give high values; strain carries analog-sensitive mutant Cbk1 kinase
[7] = RAM signaling pathway blockade in yeast – S. cerevisiae, Pdr1DBD-CYC8 efflux-inhibited sensitized strain, primary screen (AID 1298;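 active = RAM network inhibition above 8.4% in each of two replicates, 3 SD over the compound average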;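 note: 0% = DMSO untreated cells without growth and 100% = 10 µM 1-NA-PP1 full growth; higher means more yeast growth rescued from 5-FOA killing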); details: S. cerevisiae cbk1-as DSE1-URA3 strain, 5-FOA growth OD615, 2 d; at 50 µM; hits give high values

CC1CCN(c2nnc(N3CCC(C)CC3)c3ccccc23)CC1
inactive: growth inhibition [1] -19.1% | growth inhibition [2] -14.8% | viability increase [3] -3.17% | viability [4] 84% | viability [5] 81.8% | inhibition [6] 1.98% | RAM network inhibition [7] 4.58%

O=C1CCCN1CC(CN1CCOCC1)Sc1nc2ccccc2c(=O)n1-c1ccccc1 (configuration not stated)
inactive: growth inhibition [1] -2.25% | growth inhibition [2] -6.07% | viability increase [3] -6.36% | viability [4] 92.1% | viability [5] 97.3% | inhibition [6] 1.88% | RAM network inhibition [7] 1.94%

O=C(NCCCN1CCN(c2ccccc2F)CC1)C1CCCN(S(=O)(=O)c2cnc[nH]2)C1 (configuration not stated)
inactive: growth inhibition [1] 4.25% | growth inhibition [2] 2.15% | viability increase [3] 1.39% | viability [4] 95.1% | viability [5] 102% | inhibition [6] -0.46% | RAM network inhibition [7] 0.21%

CSCCC1(C(=O)O)NC(c2ccccc2O)C2C(=O)N(C(C)C)C(=O)C21 (configuration not stated)
inactive: growth inhibition [1] 2.37% | growth inhibition [2] 11.6% | viability increase [3] -1.09% | viability [4] 102% | viability [5] 94.7% | inhibition [6] 0.875% | RAM network inhibition [7] 3.49%

COc1ccc(OC)c(NC(=O)c2ccc(CN3CCOCC3)cc2)c1
inactive: growth inhibition [1] 9.65% | growth inhibition [2] 0.145% | viability increase [3] 0.88% | viability [4] 104% | viability [5] 111% | inhibition [6] 1.52% | RAM network inhibition [7] 4.85%

O=C(NCCc1csc(-c2cccnc2)n1)c1ccco1
inactive: growth inhibition [1] 4.59% | growth inhibition [2] 4.47% | viability increase [3] -4.68% | viability [4] 105% | viability [5] 98.6% | inhibition [6] 0.97% | RAM network inhibition [7] 2.36%

Cc1ccc(CSc2nc3c(c(=O)[nH]c(=O)n3C)n2CCC(C)C)cc1
inactive: growth inhibition [1] -2.01% | growth inhibition [2] -11.3% | viability increase [3] -7.6% | viability [4] 53.1% | viability [5] 51.2% | inhibition [6] 4.83% | RAM network inhibition [7] 7.58%

O=C(Cn1c(=O)oc2ccccc21)N1CCN(c2ccc(N3CCOCC3)nn2)CC1
inactive: growth inhibition [1] -0.78% | growth inhibition [2] -14% | viability increase [3] -2.65% | viability [4] 101% | viability [5] 101% | inhibition [6] 1.31% | RAM network inhibition [7] 2.63%

Cc1ccc(NC(=O)c2cc(-c3cccc(O)c3)on2)cc1C
inactive: growth inhibition [1] -19.1% | growth inhibition [2] -5.78% | viability increase [3] -0.54% | viability [4] 92.1% | viability [5] 87% | inhibition [6] 3.14% | RAM network inhibition [7] 4.28%

O=C1CC(N2CCN(C/C=C/c3ccccc3)CC2)C(=O)N1CCc1ccccc1 (configuration not stated)
inactive: growth inhibition [1] -12.7% | growth inhibition [2] -9.45% | viability increase [3] -0.11% | viability [4] 72.8% | viability [5] 77.6% | inhibition [6] 1.02% | RAM network inhibition [7] 7.71%

Cc1ccn2c(-c3csc(NCc4ccco4)n3)c(C)nc2c1
inactive: growth inhibition [1] -1.21% | growth inhibition [2] 2.84% | viability increase [3] -4.37% | viability [4] 66.6% | viability [5] 71.8% | inhibition [6] 3.51% | RAM network inhibition [7] 3.65%

CCc1cccc(Nc2cc(C)nc3nc(C)nn23)c1
inactive: growth inhibition [1] -14.3% | growth inhibition [2] -3.76% | viability increase [3] -3.25% | viability [4] 96.7% | viability [5] 88.3% | inhibition [6] 2.72% | RAM network inhibition [7] 2.83%

CCOc1nonc1C(=N)/C(C(C)=O)=C(\C)O
inactive: growth inhibition [1] -12.6% | growth inhibition [2] -12.1% | viability increase [3] -1.06% | viability [4] 104% | viability [5] 98% | inhibition [6] 1.42% | RAM network inhibition [7] -0.48%

O=C(NCCOC(=O)c1ccncc1)c1ccccc1
inactive: growth inhibition [1] -0.685% | growth inhibition [2] -1.32% | viability increase [3] -0.4% | viability [4] 99.2% | viability [5] 99.7% | inhibition [6] 1.27% | RAM network inhibition [7] 3.05%

Cc1ccsc1C1C2=C(CC(C)(C)CC2=O)Nc2ncnn21 (configuration not stated)
inactive: growth inhibition [1] -13.7% | growth inhibition [2] 11.9% | viability increase [3] -4.49% | viability [4] 101% | viability [5] 102% | inhibition [6] 1.98% | RAM network inhibition [7] 4.28%

Cc1cc(Nc2ccccc2Br)n2nc(C)nc2n1
inactive: growth inhibition [1] -3.05% | growth inhibition [2] -13.3% | viability increase [3] -2.64% | viability [4] 107% | viability [5] 98.2% | inhibition [6] 1.9% | RAM network inhibition [7] -1.82%

CC(C)N1C(=O)C2C(c3ccccc3O)NC(C)(C(=O)O)C2C1=O (configuration not stated)
inactive: growth inhibition [1] 7.56% | growth inhibition [2] 5.16% | viability increase [3] -0.38% | viability [4] 101% | viability [5] 104% | inhibition [6] 0.765% | RAM network inhibition [7] 1.54%

O=C(NCc1cccnc1)c1nnc(Cc2ccc(F)cc2)o1
inactive: growth inhibition [1] 7.17% | growth inhibition [2] 2.65% | viability increase [3] 2.16% | viability [4] 98.4% | viability [5] 103% | inhibition [6] 0.03% | RAM network inhibition [7] 3.62%

COc1ccc(C)cc1NC(=O)CSc1nnc(-c2ccc(C)cc2)o1
inactive: growth inhibition [1] -8.71% | growth inhibition [2] 30.3% | viability increase [3] 1.15% | viability [4] 91.9% | viability [5] 86.8% | inhibition [6] 2.09% | RAM network inhibition [7] 5.49%

O=C(Cn1c(NCCCO)nc2ccccc21)c1cccs1
inactive: growth inhibition [1] -5.45% | growth inhibition [2] -2.54% | viability increase [3] -1.98% | viability [4] 110% | viability [5] 91.7% | inhibition [6] 2.46% | RAM network inhibition [7] 0.62%

Clc1ccc(Sc2oc(/C=N/n3cnnc3)cc2Br)cc1
inactive: growth inhibition [1] -0.475% | growth inhibition [2] 22.4% | viability increase [3] -8.12% | viability [4] 27.6% | viability [5] 50.5% | inhibition [6] 0.36% | RAM network inhibition [7] 1.69%

O=C(Nc1cccnc1)c1ccccc1F
inactive: growth inhibition [1] -7.93% | growth inhibition [2] 4.54% | viability increase [3] -0.03% | viability [4] 103% | viability [5] 103% | inhibition [6] 0.88% | RAM network inhibition [7] 2.95%

CCCCN1C(=O)C2C(c3ccc(OC)cc3O)NC(CC(C)C)(C(=O)O)C2C1=O (configuration not stated)
inactive: growth inhibition [1] -7.45% | growth inhibition [2] -8.79% | viability increase [3] 0.44% | viability [4] 97.7% | viability [5] 92.7% | inhibition [6] 0.895% | RAM network inhibition [7] 0.99%

CN(C(=O)c1ccc(=O)[nH]c1)C1(C(=O)NC2CCCCC2)CCCCC1
inactive: growth inhibition [1] -7.84% | growth inhibition [2] -8.31% | viability increase [3] -0.61% | viability [4] 95.7% | viability [5] 101% | inhibition [6] 0.78% | RAM network inhibition [7] 1.66%

COc1ccc(OC)c(NC(=O)C2CCCN(S(=O)(=O)c3cccc4cccnc34)C2)c1 (configuration not stated)
inactive: growth inhibition [1] -12.7% | growth inhibition [2] -10.7% | viability increase [3] -3.24% | viability [4] 87.3% | viability [5] 80.1% | inhibition [6] 1.78% | RAM network inhibition [7] 6.71%

COc1ccc2[nH]c(C)c(CN3CCC(C)CC3)c(=O)c2c1
inactive: growth inhibition [1] 0.03% | growth inhibition [2] -2.44% | viability increase [3] -2.02% | viability [4] 98.5% | viability [5] 90.8% | inhibition [6] 1.03% | RAM network inhibition [7] 2.42%

CCOc1ccc(-c2noc(CCC(=O)O)n2)cc1
inactive: growth inhibition [1] 6.08% | growth inhibition [2] -3.1% | viability increase [3] 0.28% | viability [4] 102% | viability [5] 95.1% | inhibition [6] 1.56% | RAM network inhibition [7] 0.42%

CCC(c1ccccc1)c1nc(-c2ccccn2)no1 (configuration not stated)
inactive: growth inhibition [1] -3.45% | growth inhibition [2] -5.84% | viability increase [3] 1.44% | viability [4] 91.8% | viability [5] 97.8% | inhibition [6] 0.495% | RAM network inhibition [7] 3.77%

O=C(c1ccc(NC2=NC3CS(=O)(=O)CC3S2)cc1)N1CCc2ccccc2C1 (configuration not stated)
inactive: growth inhibition [1] -0.26% | growth inhibition [2] 11.2% | viability increase [3] -0.55% | viability [4] 109% | viability [5] 106% | inhibition [6] 1.67% | RAM network inhibition [7] 5.69%

CC(=O)N(c1ccc(C)cc1)C1C=CS(=O)(=O)C1 (configuration not stated)
inactive: growth inhibition [1] -8.96% | growth inhibition [2] 7.8% | viability increase [3] -0.41% | viability [4] 101% | viability [5] 105% | inhibition [6] 0.6% | RAM network inhibition [7] 7.21%

CC1(C)Nc2ccccc2N(CC(=O)N2CCCCC2)C1=O
inactive: growth inhibition [1] 0.325% | growth inhibition [2] -1.38% | viability increase [3] -0.05% | viability [4] 107% | viability [5] 103% | inhibition [6] -0.16% | RAM network inhibition [7] 0.97%

COc1ccc(-c2noc(-c3ccccc3F)n2)cc1
inactive: growth inhibition [1] -9.92% | growth inhibition [2] -12% | viability increase [3] -3.21% | viability [4] 86.6% | viability [5] 83.1% | inhibition [6] 0.965% | RAM network inhibition [7] 4.28%

CC(=O)c1cccc(NC(=O)c2cc(C(C)C)on2)c1
inactive: growth inhibition [1] -14.6% | growth inhibition [2] 0.275% | viability increase [3] -1.46% | viability [4] 104% | viability [5] 97.7% | inhibition [6] 0.785% | RAM network inhibition [7] 0.94%

COCCOC(=O)c1c(C)oc2ccc(OCC=C(C)C)cc12
inactive: growth inhibition [1] -0.275% | growth inhibition [2] -6.21% | viability increase [3] 3.27% | viability [4] 97.8% | viability [5] 95% | inhibition [6] 0.175% | RAM network inhibition [7] 4.81%

COc1ccc(Nc2nc(C)cc(C)c2C#N)cc1OC
inactive: growth inhibition [1] -2.02% | growth inhibition [2] 5.43% | viability increase [3] 1.79% | viability [4] 107% | viability [5] 107% | inhibition [6] 0.715% | RAM network inhibition [7] 1.79%

O=C(Nc1ccc(F)cc1F)N1CCN(C/C=C/c2ccccc2)CC1
inactive: growth inhibition [1] -1.48% | growth inhibition [2] 2.67% | viability increase [3] 0.1% | viability [4] 86.7% | viability [5] 89% | inhibition [6] 2.04% | RAM network inhibition [7] 0.95%
